# Test results taken from publication PMC4203513 (Autophagy, 2014).
# “Also recorded” adds a separate entry of the source. Where two headings read alike, the source gives them in different places.
# Tests used:
# newly diagnosed GB = conditions: radiation and carmustine with or without CQ; cited from earlier work
# [1] = test system: patients with newly diagnosed glioblastoma; format: in vivo, human
# [2] = test system: patients with newly diagnosed glioblastoma; assay: Phase II adverse events related to study drug; format: in vivo, human
# [3] = test system: autophagic vacuoles in peripheral blood mononuclear cells; assay: Electron microscopy scoring of autophagic vacuoles in PBMC; format: in vivo, human
# In short: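 PBMC were fixed in 2% glutaraldehyde and held at 4 °C. Micrographs at 10,000–12,000× covered 20–25 mononuclear cells per sample, from multiple fields. Two blinded scorers counted AV by morphological criteria, excluding mitochondria-like structures, and their counts were averaged. A mixed-effects model used time (baseline, week 3, week 9) and a random subject effect.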
# [4] = Population pharmacokinetics of HCQ in whole blood; format: in vivo, human
# [5] = test system: autophagic vacuoles in peripheral blood mononuclear cells; assay: PK-PD analysis; format: in vivo, human; conditions: at 9 wk
# [6] = test system: newly diagnosed glioblastoma; conditions: phase III trial, RT plus concomitant and adjuvant TMZ; cited from earlier work
# [7] = HCQ 800 mg/d with RT + TMZ, during chemoradiation
# [8] = phase II, n = 76, HCQ + RT + TMZ
structure (smiles),measurement,setting,value
"CCN(CC)CCCC(C)Nc1ccnc2cc(Cl)ccc12 (stereo not shown) [CQ, Chloroquine]",median overall survival,newly diagnosed GB,trend toward increased median overall survival
"CCN(CCO)CCCC(C)Nc1ccnc2cc(Cl)ccc12 (stereo not shown) [HCQ, hydroxychloroquine]",dose-limiting toxicities (DLTs),[1]; HCQ 200 mg/d with RT + TMZ,no dose-limiting toxicities
same,dose-limiting toxicities (DLTs),[1]; HCQ 400 mg/d with RT + TMZ,no dose-limiting toxicities; also recorded: no further DLTs were observed
same,dose-limiting toxicities (DLTs),"[1]; HCQ 600 mg/d with RT + TMZ, 3 patients",no DLTs
same,dose-limiting toxicity,[1]; HCQ 800 mg/d with RT + TMZ,early and severe myelosuppression; also recorded: dose-limiting myelosuppression
same,subjects with Grade 3 and 4 neutropenia and thrombocytopenia,[1]; HCQ 800 mg/d with RT + TMZ,3/3
same,patients with grade 4 neutropenia,[1]; [7],2/3
same,patients with grade 4 thrombocytopenia,[1]; [7],3/3
same,other grade 2 toxicities common to all dose levels,[1]; HCQ 200 to 800 mg/d with RT + TMZ,"nausea, fatigue, constipation, and diarrhea"
same,maximum tolerated dose (MTD) of HCQ,"[1]; oral daily, in combination with RT and concurrent and adjuvant TMZ",600 mg/day
same,patients off treatment due to toxicity,"[2]; phase I and II patients, RT + TMZ + HCQ",3%
same,"Abdominal pain, Grade 3",[2]; [8],1 (1) number of patients (%)
same,"Abdominal pain, Total (grade 3 and 4)",[2]; [8],1 (1) number of patients (%)
same,"Alanine aminotransferase increased, Grade 3",[2]; [8],2 (3) number of patients (%)
same,"Alanine aminotransferase increased, Total (grade 3 and 4)",[2]; [8],2 (3) number of patients (%)
same,"Blood bilirubin increased, Total (grade 3 and 4)",[2]; [8],1 (1) number of patients (%)
same,"Constipation, Grade 4",[2]; [8],1 (1) number of patients (%)
same,"Constipation, Total (grade 3 and 4)",[2]; [8],1 (1) number of patients (%)
same,"Eye disorders, Grade 3",[2]; [8],1 (1) number of patients (%)
same,"Eye disorders, Total (grade 3 and 4)",[2]; [8],1 (1) number of patients (%)
same,"Fatigue, Grade 3",[2]; [8],1 (1) number of patients (%)
same,"Fatigue, Total (grade 3 and 4)",[2]; [8],1 (1) number of patients (%)
same,"Neutrophil count decreased, Grade 3",[2]; [8],3 (4) number of patients (%)
same,increase in mean autophagic vacuole count (mixed-effects model),"[3]; all patients (n = 40), P = 0.041",0.075 per wk
same,treatment-associated increase in AV diameter,"[3]; one patient, 800 mg HCQ cohort",2.5 fold
same,treatment-associated increase in AV perimeter,"[3]; one patient, 800 mg HCQ cohort",10 fold
same,treatment-associated increase in percent of cytoplasm involved by AV,"[3]; one patient, 800 mg HCQ cohort",9 fold
same,relationship of HCQ exposure / whole blood concentration to dose,[4]; HCQ 200 to 800 mg/d,dose-proportional relationship; also recorded: dose-proportional and sustained exposure
same,time-dependent trend of HCQ concentrations in whole blood,[4]; groups of patients receiving the same dose,did not show a significant time-dependent trend
same,mean tlag (individual estimates),"[4]; individual PK parameter estimates derived from the population model, range 0.97 to 1.25",1.06 h
same,mean V/F (individual estimates),"[4]; individual PK parameter estimates derived from the population model, range 26 to 5483",483.96 L
same,V2/F (individual estimates),"[4]; individual PK parameter estimates derived from the population model, range 558 to 2208",963 L
same,PK-PD correlation in PBMC,[5],not significant
"Cn1nnc2c(C(N)=O)ncn2c1=O [TMZ, temozolomide]",failure rate (death),[6],0.6 per person-year of follow-up
